Key:
[1] = test system: A549, H460, H1299, and HCC827 cell lines; assay: MTT assay, statements over all four lines; type: cell-based, human; conditions: 48 h
Summary of the method: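 H460, H1299 and HCC827 cells were kept in RPMI1640 with 10% FBS at 37 °C and 5% CO₂. A549 cells were plated at 2,500 per well. Cells were exposed to 0–50 µM test compound (final; 3.125–50 µM twofold steps) or DMSO control for 24, 48 and 72 h. MTT was then added for 2 h at 37 °C, formazan was dissolved in DMSO, and OD was read at 570 nm. Data are mean ± standard deviation; IC50 was calculated from viability.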

A549 cells = assay: Subcutaneous xenograft mouse model; type: in vivo, BALB/c-nude male mice; conditions: 30 mg/kg
Summary of the method: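 Male BALB/c nude mice aged 6–7 weeks, under isoflurane, received 5 × 10⁶ A549 cells in 50 µL PBS plus 50 µL Matrigel subcutaneously in the flank. Groups of six received vehicle, test compound or reference compound by oral gavage three times weekly for 27 days. Vehicle was Tween 80:PEG400:ethanol:5% glucose 1:6:3:20, at 100 µL per 25 g mouse. Tumors were caliper-measured three times weekly; endpoint was about 1,500 mm³ or distress.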

[2] = test system: A549 xenograft tumor tissue; assay: H&E staining of xenograft tumor tissue; type: in vivo, BALB/c-nude male mice; conditions: 30 mg/kg; compared to the vehicle group
Summary of the method: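 A549 cells (5 × 10⁶ in PBS plus Matrigel) were implanted subcutaneously into the flank of male nude mice aged 6–7 weeks. Compound was given by oral gavage three times weekly. Paraffin tumor sections were deparaffinized in xylene and rehydrated through graded ethanol. They were stained with hematoxylin for 30 s, differentiated in acid alcohol (0.3% HCl in 70% ethanol) and stained with eosin for 2 min. Sections were then dehydrated, cleared and mounted, and staining was quantified by image analysis.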

p-EGFR = assay: Immunohistochemistry of xenograft tumor tissue; type: in vivo, BALB/c-nude male mice; conditions: tumor tissues; compared to the vehicle group
Summary of the method: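 Paraffin sections of subcutaneous A549 flank tumors from nude mice were deparaffinized and rehydrated, and peroxidase was blocked with H₂O₂. Antigen retrieval used 0.01 M citrate (pH 6.0) at boiling for 10 min. Sections were blocked in normal goat serum for 1 h at RT, then incubated with anti-p-EGFR (Y1068) at 1:100 overnight at 4 °C. Detection used a biotinylated secondary (1 h, RT), ABC reagent (30 min) and DAB, with hematoxylin counterstain.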

p-EGFR(Y1068) = assay: Western blot, NSCLC cell lines; type: cell-based, human; conditions: A549 and H460 cells; 50 µM
Summary of the method: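 Cells were plated at 150,000 per well and treated with test compound or DMSO for 24 h. They were lysed in RIPA buffer with PMSF, DTT, NaF, Na₃VO₄ and protease inhibitors for 30 min on ice, then spun at 13,000 rpm for 30 min at 4 °C. Protein was quantified by Bradford assay and resolved by SDS-PAGE. Blots were probed with secondary antibodies at 1:5000 for 1 h at RT, detected by chemiluminescence and quantified by densitometry.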

CC(C)=CC(=O)O[C@H]1Cc2cc3ccc(=O)oc3cc2OC1(C)C [decursin]
cytotoxicity [1]: significant cytotoxicity at 50 µM
tumor size at the experimental endpoint (A549 cells; oral gavage three times per week, 27 days, vs vehicle): no statistically significant reduction
body weight changes (A549 cells; vs control, throughout the experimental period): no significant difference
tumor cell density (H&E) [2]: did not show a significant difference
p-EGFR-positive cells / expression (IHC) (p-EGFR): not significantly reduced
p-EGFR(Y1068) expression levels (p-EGFR(Y1068)): failed to inhibit EGFR phosphorylation

Source: publication PMC12215028 (Scientific Reports, 2025)
